This is an account of results in PubChem BioAssay AID504597 (Broad Institute, 2011).

In this experiment the test system is U2OS HRE-luciferase reporter, luminescence, HIF activation. Put plainly: HIF-driven HRE reporter activators, dose response, U2OS cells, luminescence, dry powder, set 9 (AID 504597). Summed up:
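assay system = U2OS cells carrying 3×HRE-luciferase reporter | amount = 6,000 cells per well | dosing = 8-point series in 3-fold steps, pinned from 7.5 mM stock | detection = luciferase luminescence, Steady-Glo reagent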
Regarding `c1ccc(CCNc2nc(-c3ccccn3)nnc2-c2ccccc2)cc1`, the AC40 was 3210 nM. For `c1ccc(-c2cccc(CNc3nc(-c4ccccn4)nnc3-c3ccccc3)c2)cc1` the value was 816 nM; for `CC(C)(C)CCNc1nc(-c2ccccn2)nnc1-c1ccccc1`, 1020 nM; for `c1ccc(-c2ccc(CNc3nc(-c4ccccn4)nnc3-c3ccccc3)cc2)cc1`, 461 nM. For `Clc1cccc(CNc2nc(-c3ccccn3)nnc2-c2ccccc2)c1` the value was 1480 nM. For `CC(C)(C)c1ccc(CNc2nc(-c3ccccn3)nnc2-c2ccccc2)cc1` the value was 546 nM.
